Test results taken from the RNAGym collection of RNA variant scans (doi:10.1101/gad.245936.114).
This sample holds only a part of the variants without activity.

B1: tRNA (parent)
chain: CUCUCGGUAGCCAAGUUGGUUUAAGGCGCAAGACUUUAAUUUAUCACUACGAAAUCUUGAGAUCGGGCGUUCGACUCGCCCCCGGGAGAUUUUUUCCUCGAGCAA

Variants of: B1
Assay: nonsense suppression (GFP-seq) (ratio to wild type); higher = more function; SUP4oc tRNA, yeast GFP reporter sort-seq
Outline: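 Yeast were grown in raffinose/galactose medium with 80 mg/L adenine, each strain bearing a genome-integrated ochre-suppressor tRNA variant from a ~3% random-mutation library, a galactose-driven GFP ochre reporter, and RFP. After sorting into GFP/RFP bins, every bin was sequenced on an Illumina platform at phred ≥30. The GFPSEQ value, a measure of nonsense suppression, is the weighted bin median GFP/RFP relative to the unmutated parent tRNA, using each variant's estimated cell share per bin as the weight. Only variants with ≥100 reads and ≥30 cells were included.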
U4G U8A gave a nonsense suppression of no more than 0.026.
U4A C12U showed a nonsense suppression of no more than 0.026.
With C5A U55C A89G the nonsense suppression was no more than 0.026.
In the case of U4C U17G G25C G66U U70C G84U, the nonsense suppression is reported as no more than 0.026.
Variant U4G A74G has a nonsense suppression of 0.0287.
Variant C5A U8C has a nonsense suppression of no more than 0.026.
C5A U8A gave a nonsense suppression of no more than 0.026.
Work on C5G C34U A74U C77A yielded a nonsense suppression of no more than 0.026.
Variant U4C U63C G67A has a nonsense suppression of no more than 0.026.
For U4G A60U, the nonsense suppression was 1.12.
In the case of U4A U57A, the nonsense suppression is reported as no more than 0.026.
Variant U4A A13C has a nonsense suppression of 0.294.
U4A A13U gave a nonsense suppression of 0.18.
Variant C5G G59A A62C has a nonsense suppression of no more than 0.026.
For C3U U21C G61A, the nonsense suppression was 0.206.
U4A A9G G73U C77G G86U showed a nonsense suppression of no more than 0.026.
U4G A13G U16C showed a nonsense suppression of 0.0797.
U4A G67C C68U showed a nonsense suppression of no more than 0.026.
For C5A A24C, the nonsense suppression was 0.0269.
For C5G A24U U57C G66U, the nonsense suppression was no more than 0.026.
C3U U4C C5G G7U U8A A9G G10C C12A U17A U57A gave a nonsense suppression of no more than 0.026.
C5G C12G U16C G32A gave a nonsense suppression of no more than 0.026.
Work on U4G A13U yielded a nonsense suppression of 0.191.
Work on U4G A24C yielded a nonsense suppression of 0.134.
With U4C A13C A24U the nonsense suppression was 0.488.
Variant U4G G78U has a nonsense suppression of 0.0997.
For U4C A9C G84A, the nonsense suppression was 0.0602.
U4A G19A A31U A62G showed a nonsense suppression of no more than 0.026.
U4A A13C U70C C82U showed a nonsense suppression of no more than 0.026.
For C5U C79U, the nonsense suppression was 0.0439.
For C5G G66U U71C, the nonsense suppression was no more than 0.026.
Work on U4A A13C C83U G84C yielded a nonsense suppression of no more than 0.026.
With U4C G73A the nonsense suppression was 1.04.
For C5U A23G G26C G78A, the nonsense suppression was no more than 0.026.
Variant U4C U8G G65A has a nonsense suppression of no more than 0.026.
For C5A G18U U76C G86A, the nonsense suppression was no more than 0.026.
C5U A31G U71C showed a nonsense suppression of no more than 0.026.
Work on C5U G84A yielded a nonsense suppression of 1.15.
For U4A U76A, the nonsense suppression was 0.0437.
C5U C68U showed a nonsense suppression of no more than 0.026.
Variant U4A U21A G66U has a nonsense suppression of no more than 0.026.
Variant U4G U76A has a nonsense suppression of 0.109.
C5U G6A C11A G25A showed a nonsense suppression of no more than 0.026.
With U4C U16C A31U the nonsense suppression was 0.97.
Variant U4A C11U C34U has a nonsense suppression of no more than 0.026.
With U4C A9G A13G U76C the nonsense suppression was 0.202.
U4C G25A gave a nonsense suppression of 0.162.
Work on U4C G25C yielded a nonsense suppression of 0.723.
Work on U4C G15A yielded a nonsense suppression of 0.746.
Variant U4C A87G has a nonsense suppression of 1.1.
Work on U4C A87C yielded a nonsense suppression of 0.197.
With U4A U16G the nonsense suppression was 0.247.
Variant U4A U16A has a nonsense suppression of 0.215.
In the case of U4A U21G C79U, the nonsense suppression is reported as no more than 0.026.
Variant U4C U22C G86A has a nonsense suppression of 1.16.
U4C U63G gave a nonsense suppression of 0.0946.
For C5A G59C, the nonsense suppression was no more than 0.026.
For C3U G66C, the nonsense suppression was 0.0288.
With U4C A9U the nonsense suppression was 1.07.
With U4C A9G the nonsense suppression was 0.391.
In the case of U4C A9C, the nonsense suppression is reported as 1.02.
Work on C3U U22C yielded a nonsense suppression of 0.304.
C3U U22A showed a nonsense suppression of 0.169.
Work on U4C G7U yielded a nonsense suppression of 0.202.
Variant C5A C64A C77A has a nonsense suppression of no more than 0.026.
In the case of U4A G18A C77A, the nonsense suppression is reported as no more than 0.026.
In the case of U4C G6U, the nonsense suppression is reported as 0.959.
For C5G G61A, the nonsense suppression was no more than 0.026.
In the case of U4C A9G U22G, the nonsense suppression is reported as 0.202.
In the case of U4C G59A, the nonsense suppression is reported as no more than 0.026.
Variant C3U U58C has a nonsense suppression of 0.202.
With U4G G61A C75A the nonsense suppression was 0.558.
With C5U G26C G65C U76A the nonsense suppression was no more than 0.026.
U4A U22G showed a nonsense suppression of 0.155.
In the case of U4C A14G G61A U71A, the nonsense suppression is reported as no more than 0.026.
In the case of C5G G10C U57C, the nonsense suppression is reported as no more than 0.026.
U4A A31U showed a nonsense suppression of 0.0312.
In the case of C5U G28C, the nonsense suppression is reported as 0.0292.
Work on C5A U58A G78C yielded a nonsense suppression of no more than 0.026.
Work on C5G A60C C64A yielded a nonsense suppression of no more than 0.026.
Variant C5G U57G U71G has a nonsense suppression of no more than 0.026.
U4G U57G A60U gave a nonsense suppression of no more than 0.026.
For C5A A24U G66A, the nonsense suppression was no more than 0.026.
U4C U22A G86A gave a nonsense suppression of 0.552.
Variant C5G U20G C75G G88U has a nonsense suppression of no more than 0.026.
Variant U4C G85A has a nonsense suppression of 0.625.
Variant U4C U71C has a nonsense suppression of no more than 0.026.
Work on U4G U17G G69A yielded a nonsense suppression of no more than 0.026.
In the case of U4C C83U, the nonsense suppression is reported as 1.17.
Work on U4A C79U yielded a nonsense suppression of 0.0353.
For C5U A13G A14C, the nonsense suppression was no more than 0.026.
In the case of C5U A62U G69C A87U, the nonsense suppression is reported as no more than 0.026.
For U4G C56U, the nonsense suppression was 0.0355.
C5U C12G A13G C29A showed a nonsense suppression of no more than 0.026.
C5A A30U C68A showed a nonsense suppression of no more than 0.026.
C5U G61A showed a nonsense suppression of 0.0314.
Variant U4C C11A A33G A74U has a nonsense suppression of no more than 0.026.
In the case of U4C G61U, the nonsense suppression is reported as 1.02.
U4C G61A showed a nonsense suppression of 1.25.
U4C G61C gave a nonsense suppression of 0.86.
In the case of U4C G78A, the nonsense suppression is reported as 0.978.
In the case of U4C G78U, the nonsense suppression is reported as 1.12.
U4C G78C gave a nonsense suppression of 1.06.
In the case of U4G A60C G85A, the nonsense suppression is reported as no more than 0.026.
For U4G U17C, the nonsense suppression was 0.45.
U4G A87C gave a nonsense suppression of 0.0794.
With C5U C29U C34U A87C the nonsense suppression was no more than 0.026.
In the case of C5A G61C, the nonsense suppression is reported as 0.0329.
C3U U35G G61A showed a nonsense suppression of no more than 0.026.
With U4C A9G G15A A30U the nonsense suppression was 0.0449.
In the case of C5U U22C U57C A74C, the nonsense suppression is reported as no more than 0.026.
In the case of C5G G25C G69C C80A, the nonsense suppression is reported as no more than 0.026.
G6A A13G U20G C34A G73A showed a nonsense suppression of 0.0802.
U4G G61U showed a nonsense suppression of 0.804.
U4G G61A showed a nonsense suppression of 0.189.
Work on U4A A9U yielded a nonsense suppression of 0.2.
In the case of U4A A60U, the nonsense suppression is reported as 0.52.
U4C C34G gave a nonsense suppression of 0.0649.
Work on U4C C34A yielded a nonsense suppression of 0.0274.
For C5U C83G, the nonsense suppression was no more than 0.026.
For U4G A23C G26U A62U G69C G84U, the nonsense suppression was 0.116.
C3U U17A showed a nonsense suppression of 0.194.
Variant U4G A31G has a nonsense suppression of 0.0398.
For U4G A31U, the nonsense suppression was 0.0387.
With C5A G19U U55G A60U the nonsense suppression was no more than 0.026.
U4A A54U showed a nonsense suppression of 0.191.
C5A G78C gave a nonsense suppression of no more than 0.026.
With C5A G78U the nonsense suppression was 0.0303.
With C5A G78A the nonsense suppression was 0.0335.
Variant C5U U8C G65A has a nonsense suppression of no more than 0.026.
With U4G U71A the nonsense suppression was 0.0967.
With U4G A30U the nonsense suppression was 0.0386.
In the case of C5U C75U, the nonsense suppression is reported as 0.0347.
Variant C5U C75A has a nonsense suppression of 0.209.
U4C A23U A54G G59U G67C showed a nonsense suppression of no more than 0.026.
In the case of C5A A31C, the nonsense suppression is reported as no more than 0.026.
In the case of C5G G25C G69C, the nonsense suppression is reported as no more than 0.026.
U4A C83G G88C gave a nonsense suppression of no more than 0.026.
Work on U4G G6U U21C U55C C79G yielded a nonsense suppression of no more than 0.026.
In the case of C5U C11U G66A, the nonsense suppression is reported as no more than 0.026.
C5G G25A A89G gave a nonsense suppression of no more than 0.026.
In the case of U4G A23U A24C A33U G67A G84C A87G G88C, the nonsense suppression is reported as no more than 0.026.
Work on C5U U55G C68A A74U yielded a nonsense suppression of no more than 0.026.
For U4C G86C, the nonsense suppression was 0.162.
For U4C G86A, the nonsense suppression was 1.09.
For C5A A14G, the nonsense suppression was no more than 0.026.
U4A A24U gave a nonsense suppression of 0.0458.
With C5U C11A U21G A87U the nonsense suppression was no more than 0.026.
With U4G A9C the nonsense suppression was 0.0511.
With U4G G85C the nonsense suppression was 0.813.
C5U G19C U35A A89G gave a nonsense suppression of no more than 0.026.
Work on G6A A13G yielded a nonsense suppression of no more than 0.026.
With G6A A13U the nonsense suppression was 0.0458.
Work on C5A U76C G86C yielded a nonsense suppression of no more than 0.026.
C5U U8A A9C G10C C12U G25U A31G gave a nonsense suppression of no more than 0.026.
Work on C5A A13C U58A C81A yielded a nonsense suppression of no more than 0.026.
With U4C C27U the nonsense suppression was 0.792.
For C3U U4C A9C, the nonsense suppression was 1.11.
Variant C5A C27G G73A has a nonsense suppression of no more than 0.026.
In the case of C5A G7U U20G A74U, the nonsense suppression is reported as no more than 0.026.
U4C G61U C79G A89G gave a nonsense suppression of no more than 0.026.
For C5A A60G, the nonsense suppression was 0.0265.
For C5A A60C, the nonsense suppression was 0.0331.
U4C A13G C29U showed a nonsense suppression of 0.221.
U4A C11A A14U showed a nonsense suppression of no more than 0.026.
U4C A60C gave a nonsense suppression of 1.04.
In the case of C3U U8C, the nonsense suppression is reported as 0.0916.
